The values below come from the M2OR odorant receptor database.

What all share (settings): stereoisomer not certain
Test [1] has as its target T1, UniProt E9PVX1.
T1 sequence (whole entry): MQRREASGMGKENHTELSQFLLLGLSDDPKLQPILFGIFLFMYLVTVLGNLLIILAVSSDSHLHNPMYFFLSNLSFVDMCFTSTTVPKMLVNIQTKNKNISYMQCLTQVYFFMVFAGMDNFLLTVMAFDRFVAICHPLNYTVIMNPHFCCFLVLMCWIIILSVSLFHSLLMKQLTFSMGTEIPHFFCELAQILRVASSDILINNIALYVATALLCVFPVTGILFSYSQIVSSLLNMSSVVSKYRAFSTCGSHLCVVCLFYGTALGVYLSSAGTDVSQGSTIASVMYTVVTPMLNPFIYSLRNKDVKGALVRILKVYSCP
A digest of the protocol:
(§1)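 Each entry records the cell line, G-protein, co-transfected protein and tags used. Methods varied with the source, often transient luciferase assays in mammalian cell lines. A receptor–molecule pair is called responsive (active) if the original authors judged its signal statistically different from baseline and non-responsive (inactive) otherwise.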

The target in test [2] is T2, UniProt E9PZ66.
T2 sequence (whole entry): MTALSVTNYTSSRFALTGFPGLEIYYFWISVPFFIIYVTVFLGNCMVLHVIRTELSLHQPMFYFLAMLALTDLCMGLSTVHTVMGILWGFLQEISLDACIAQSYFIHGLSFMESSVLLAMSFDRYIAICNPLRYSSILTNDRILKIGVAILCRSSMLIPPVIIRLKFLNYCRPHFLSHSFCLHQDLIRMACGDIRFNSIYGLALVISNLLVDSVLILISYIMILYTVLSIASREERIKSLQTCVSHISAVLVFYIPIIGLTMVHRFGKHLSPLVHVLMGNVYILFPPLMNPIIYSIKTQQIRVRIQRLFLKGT
A digest of the protocol:
as §1

In test [3] the target is T3, UniProt E9Q4X7.
T3 sequence (whole entry): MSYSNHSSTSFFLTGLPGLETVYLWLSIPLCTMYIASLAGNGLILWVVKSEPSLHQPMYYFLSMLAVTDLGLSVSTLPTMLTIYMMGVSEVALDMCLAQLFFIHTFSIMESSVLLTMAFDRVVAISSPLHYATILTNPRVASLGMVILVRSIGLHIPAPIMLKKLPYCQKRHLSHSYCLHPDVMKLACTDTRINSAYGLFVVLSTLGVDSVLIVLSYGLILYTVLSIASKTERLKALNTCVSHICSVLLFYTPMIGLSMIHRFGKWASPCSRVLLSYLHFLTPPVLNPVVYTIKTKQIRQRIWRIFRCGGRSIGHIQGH
A digest of the protocol: as §1

In test [4] the target is T4, UniProt E9Q546.
T4 sequence (whole entry): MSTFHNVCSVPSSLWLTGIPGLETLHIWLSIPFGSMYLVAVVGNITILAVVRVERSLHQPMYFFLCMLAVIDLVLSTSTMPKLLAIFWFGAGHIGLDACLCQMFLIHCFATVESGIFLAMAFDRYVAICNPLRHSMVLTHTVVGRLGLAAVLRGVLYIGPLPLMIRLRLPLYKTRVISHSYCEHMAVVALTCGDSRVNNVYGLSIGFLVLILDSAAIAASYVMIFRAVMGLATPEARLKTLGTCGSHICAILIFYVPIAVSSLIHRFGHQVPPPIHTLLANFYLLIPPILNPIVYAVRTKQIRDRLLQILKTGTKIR
A digest of the protocol: as §1

Test [5] deals with T5, UniProt E9Q6Z7.
T5 sequence (whole entry): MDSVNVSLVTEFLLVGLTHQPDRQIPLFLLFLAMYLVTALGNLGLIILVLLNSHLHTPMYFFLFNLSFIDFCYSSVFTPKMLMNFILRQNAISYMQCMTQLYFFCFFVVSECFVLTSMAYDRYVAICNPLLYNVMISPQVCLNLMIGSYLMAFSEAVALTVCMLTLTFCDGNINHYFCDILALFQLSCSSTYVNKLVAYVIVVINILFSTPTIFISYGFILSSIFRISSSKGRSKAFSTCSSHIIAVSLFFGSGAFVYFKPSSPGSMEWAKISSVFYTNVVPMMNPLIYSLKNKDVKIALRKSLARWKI
A digest of the protocol: as §1

For test [6], the target named is T6, UniProt L7MU75.
T6 sequence (whole entry): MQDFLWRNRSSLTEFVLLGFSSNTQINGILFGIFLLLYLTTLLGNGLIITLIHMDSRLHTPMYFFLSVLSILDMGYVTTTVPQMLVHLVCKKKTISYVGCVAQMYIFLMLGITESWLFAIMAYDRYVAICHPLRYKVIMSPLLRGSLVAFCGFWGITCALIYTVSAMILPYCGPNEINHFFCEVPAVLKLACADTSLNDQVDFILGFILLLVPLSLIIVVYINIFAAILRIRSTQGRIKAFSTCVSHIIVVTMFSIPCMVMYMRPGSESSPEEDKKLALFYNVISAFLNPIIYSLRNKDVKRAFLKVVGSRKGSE
The gist of the method:
as §1

For test [7], the target named is T7, UniProt E9Q9Z6.
T7 sequence (whole entry): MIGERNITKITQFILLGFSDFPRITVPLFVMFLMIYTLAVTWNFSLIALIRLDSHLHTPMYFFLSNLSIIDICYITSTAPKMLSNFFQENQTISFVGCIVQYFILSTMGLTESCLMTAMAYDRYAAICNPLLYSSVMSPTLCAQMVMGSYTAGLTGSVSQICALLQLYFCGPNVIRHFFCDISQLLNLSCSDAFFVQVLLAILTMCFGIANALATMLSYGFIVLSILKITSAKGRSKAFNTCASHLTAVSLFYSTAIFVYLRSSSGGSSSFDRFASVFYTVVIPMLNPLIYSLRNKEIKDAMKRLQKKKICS
A digest of the protocol:
as §1

For test [8], the target named is T8, UniProt B2RVX8.
T8 sequence (whole entry): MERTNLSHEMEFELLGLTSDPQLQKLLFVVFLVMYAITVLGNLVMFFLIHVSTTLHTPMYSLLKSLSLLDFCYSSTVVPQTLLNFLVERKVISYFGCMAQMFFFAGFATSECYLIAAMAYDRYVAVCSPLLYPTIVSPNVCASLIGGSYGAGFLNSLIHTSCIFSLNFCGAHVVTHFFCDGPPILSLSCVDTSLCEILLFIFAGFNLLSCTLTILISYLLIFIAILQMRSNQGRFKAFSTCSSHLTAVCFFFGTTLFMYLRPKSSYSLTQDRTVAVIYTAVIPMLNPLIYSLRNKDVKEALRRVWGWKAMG
The gist of the method: as §1

Test [9] addresses T9, UniProt K7N609.
T9 sequence (whole entry): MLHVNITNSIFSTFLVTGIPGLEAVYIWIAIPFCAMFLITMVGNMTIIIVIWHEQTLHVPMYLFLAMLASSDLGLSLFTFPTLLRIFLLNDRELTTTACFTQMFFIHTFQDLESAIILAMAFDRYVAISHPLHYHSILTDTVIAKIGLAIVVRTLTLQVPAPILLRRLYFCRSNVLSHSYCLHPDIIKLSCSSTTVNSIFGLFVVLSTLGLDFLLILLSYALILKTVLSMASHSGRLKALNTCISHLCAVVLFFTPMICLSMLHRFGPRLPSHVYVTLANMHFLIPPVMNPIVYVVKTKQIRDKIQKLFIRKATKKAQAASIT
The gist of the method: as §1

Test [10] has as its target UniProt E9PXN3. A digest of the protocol: as §1

Sequence of UniProt E9PXN3 (E9PXN3 as listed by the source): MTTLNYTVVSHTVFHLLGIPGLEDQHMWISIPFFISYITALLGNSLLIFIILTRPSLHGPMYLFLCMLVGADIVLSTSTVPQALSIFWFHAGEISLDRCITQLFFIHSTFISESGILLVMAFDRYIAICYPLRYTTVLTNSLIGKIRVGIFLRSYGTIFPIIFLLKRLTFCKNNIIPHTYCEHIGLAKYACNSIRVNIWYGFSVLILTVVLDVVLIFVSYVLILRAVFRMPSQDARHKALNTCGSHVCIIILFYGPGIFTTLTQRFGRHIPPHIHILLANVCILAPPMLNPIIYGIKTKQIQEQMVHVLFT

For `O=Cc1ccccc1`, the “odorant receptor agonist call” value in test [1], in test [2], in test [3], in test [4] and in [5] was “inactive” in each case.
Take `Cc1ccc(OC(=O)Cc2ccccc2)cc1`: the “odorant receptor agonist call” value in test [1], in test [2], in test [3], in test [4], in [5] and in test [6] was “inactive” throughout.
As to `CC(=O)c1cc2c(cc1C)C(C)(C)C(C)CC2(C)C` (configuration not stated), the “odorant receptor agonist call” value in test [7] was “active”.
On to `Cc1c([N+](=O)[O-])c(C)c([N+](=O)[O-])c(C(C)(C)C)c1[N+](=O)[O-]`, for which the “odorant receptor agonist call” value in test [7] was “active”.
Consider `C=CCOC(=O)Cc1ccccc1`, for which the “odorant receptor agonist call” value in test [8], in test [1], in test [2], in [3], in test [4] and in test [5] was “inactive” throughout. Besides, the “odorant receptor agonist call” value in [9] and in [6] was “inactive” throughout.
Regarding `O=Cc1ccc2c(c1)OCO2`, the “odorant receptor agonist call” value in test [1], in test [2], in test [3], in test [4] and in test [5] was “inactive” in each case.
Turning to `COc1ccc(C=O)cc1`, the “odorant receptor agonist call” value in test [1], in test [2], in test [3], in [4], in test [5] and in test [6] was “inactive” each time.
`O=c1cc(O)c2ccccc2o1`: the “odorant receptor agonist call” value in test [8], in test [1], in [2], in [3], in test [4] and in [5] was “inactive” in each case. The “odorant receptor agonist call” value in [9] and in test [6] was “inactive” throughout.
On to `CCCCCCC(Br)C(=O)O` (configuration not stated), for which the “odorant receptor agonist call” value in [1], in [2], in [3], in test [4], in test [5] and in test [6] was “inactive” in each case.
For `O=CC=Cc1ccccc1`, the “odorant receptor agonist call” value in test [1], in test [2], in test [3], in test [4], in [5] and in [6] was “inactive” in each case.
Regarding `OCc1ccc2c(c1)OCO2`, the “odorant receptor agonist call” value in test [1], in test [2], in test [3], in [4], in test [5] and in test [6] was “inactive” each time.
For the compound `C=C(C)C1CC=C(C=O)CC1` (configuration not stated), the “odorant receptor agonist call” value in test [1], in test [2], in test [3], in test [4], in test [5] and in test [6] was “inactive” in each case.
`CCC1CCC(=O)O1` (configuration not stated): the “odorant receptor agonist call” value in test [8], in test [4], in test [9] and in test [6] was “inactive” throughout.
`Oc1ccccc1Br`: the “odorant receptor agonist call” value in [1], in test [2], in [3], in test [4], in test [5] and in test [6] was “inactive” each time.
As for `CC(=O)c1cc(C(C)(C)C)cc2c1CCC2(C)C`, in test [7], the “odorant receptor agonist call” value was “inactive”.
On to `CC(C=O)Cc1ccc2c(c1)OCO2` (configuration not stated), for which the “odorant receptor agonist call” value in test [1], in test [2], in test [3], in [4], in test [5] and in test [6] was “inactive” in each case.
Take `CSSC`: the “odorant receptor agonist call” value in test [1], in [2], in test [3], in test [4], in [5] and in test [6] was “inactive” throughout.
Consider `C=CCc1ccccc1`, for which the “odorant receptor agonist call” value in test [8], in test [4] and in test [9] was “inactive” each time.
With `CCCCC(Br)C(=O)O` (configuration not stated), the “odorant receptor agonist call” value in [1], in [2], in test [3], in test [4], in test [5] and in test [6] was “inactive” in each case.
With `O=C(O)CCCCCCCBr`, the “odorant receptor agonist call” value in [10] was “inactive”.
